The list is not random: actives were taken first. Their share in the collection is about 3.5%.
RGS4 act: RGS4 potentiation or activation | actives 0.92% (n = 310,000) | HEK293 M3R/inducible RGS4, carbachol calcium flux Fluo4; stronger effect = lower value | AID 463111 | B-score at 10 µM;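 active = B-score of the integrated calcium signal more than 4 SD below the library mean, with starting fluorescence not abnormally high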;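 note: negative B-score means reduced calcium response which marks RGS4 activation or potentiation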
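Material: Inducible-RGS4 HEK293 cells carrying M3 receptor; also added: carbachol at ECmax as muscarinic agonist stimulus; incubation: compound preincubation 20 min at room temperature before agonist; signal: Fluo4-AM (2 µM) calcium-flux fluorescence, kinetic read; measure: integrated calcium ratio converted to B score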
MrgX1 agonist: activates human MrgX1 receptor signaling; B-score at 10 µM; MrgX1-HEK293 cells, Fluo-4 calcium fluorescence, agonist mode; stronger effect = higher value; Q96LB2; actives 0.44% (n = 310,000); AID 588627;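 active = calcium response B-score plate-corrected fluorescence ratio at least 3 library SD, with starting fluorescence B-score inside 5 SD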
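System – MrgX1-expressing HEK293 cells · Incubation – cells plated overnight, dye loaded 0.5 h 37 °C, 0.5 h room temperature · Technique – kinetic Fluo-4 NW fluorescence of intracellular calcium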
MrgX1 PAM: human MrgX1 positive allosteric modulation, primary screen. Q96LB2. MrgX1-HEK293, Fluo-4 calcium flux, FDSS; stronger effect = higher value. B-score at 10 µM. actives 0.63% (n = 310,000). AID 588675;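 active = plate-corrected calcium response at least 3 library SD above typical, normal starting fluorescence, not activating the receptor alone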;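 note: compound read alongside a low EC10 to EC30 dose of BAM8-22 agonist; peak minus trough fluorescence over baseline measured at the second addition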
RGS4 block: human RGS4 inhibition. P49798. HEK293 M3R/RGS4 inducible, Fluo-4 calcium flux; stronger effect = higher value; triggered by carbachol at its EC20. B-score at 10 µM. actives 0.45% (n = 310,000). AID 463165;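 active = B-score, a plate-corrected calcium signal, over three deviations above library mean, with baseline fluorescence within five deviations of library mean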;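 note: RGS4 expression induced by doxycycline in cells with stable M3 receptor; B-score is computed from the integrated fluorescence ratio over baseline after carbachol; higher B-score means a larger calcium signal and so more RGS4 inhibition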
Target sequence (P49798 whole entry, looked up): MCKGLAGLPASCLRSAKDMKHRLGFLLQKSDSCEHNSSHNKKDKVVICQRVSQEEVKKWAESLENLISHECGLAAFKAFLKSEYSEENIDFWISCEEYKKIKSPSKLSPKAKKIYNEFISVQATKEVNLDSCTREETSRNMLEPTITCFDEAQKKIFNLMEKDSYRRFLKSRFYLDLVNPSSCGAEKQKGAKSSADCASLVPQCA
MrgX1 antag: antagonists of human MrgX1 receptor | B-score at 10 µM | Q96LB2 | actives 1.3% (n = 310,000) | AID 588676 | MRGX1-HEK293 calcium flux, Fluo-4, BAM8-22 antagonism; stronger effect = lower value;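 active = calcium-response B-score plate-corrected more than 3 library SD below zero, starting fluorescence within 5 deviations, no agonist response on first addition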;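 note: peak minus trough fluorescence over baseline after final BAM8-22 challenge near maximal dose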
RGS4 activ val: RGS4 activation, validation assay; inhibition, % at 10 µM; shares compounds with RGS4 act; actives 89% (n = 1,100); HEK293 M3R/RGS4 inducible, carbachol calcium flux Fluo4; AID 602282;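 active = inhibition above 3 SD of the buffer control wells, cut at about 41% in these data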;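 note: signal is the integrated peak-minus-minimum Fluo4 fluorescence over baseline ratio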
RGS4 act ctr: counter-screen for RGS4 activators: effect in non-induced cells. shares compounds with RGS4 act. HEK293 M3R non-induced RGS4, Fluo4 calcium flux; after carbachol challenge at its EC90. inhibition, % at 10 µM. actives 82% (n = 1,100). AID 602283;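 active = inhibition exceeding 3 SD of buffer-only control wells, cut at about 26% in these data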;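 note: percent drop in integrated peak-minus-baseline over baseline Fluo4 ratio after carbachol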
* marks the source's active call; other numbers are inactive results; i = inactive; . = no result shown.

SMILES	RGS4 act	MrgX1 agonist	MrgX1 PAM	RGS4 block	MrgX1 antag	RGS4 activ val	RGS4 act ctr
CCc1cc2c3c(c1)C1(C(=O)N3C(C)(C)C=C2C)C(C#N)=C(N)Oc2[nH]c(=O)[nH]c(=O)c21 (stereo not given)	i	i	i	i	i	.	.
COc1ccc(N(CC(=O)NCC2CCCO2)S(=O)(=O)c2ccccc2)cc1OC (stereo not given)	i	i	i	i	i	.	.
CCOC(=O)C1CCCN(C(=O)c2cc3c(C)nc4ccccc4c3o2)C1 (stereo not given)	-9.2*	i	i	i	i	82*	61*
COc1ccc(C(c2nnnn2Cc2cccs2)N2CCN(c3ccccc3F)CC2)cc1 (stereo not given)	-7.6*	i	i	i	i	0	0
CC1(C(=O)Nc2nc3ccc(S(C)(=O)=O)cc3s2)CC1(Cl)Cl (stereo not given)	i	i	i	i	i	.	.
O=C(CN1CCN(CCOCCO)CC1)N1c2ccccc2Sc2ccc(Cl)cc21	-9.1*	i	i	i	i	88*	64*
c1ccc2c(c1)OCC(c1csc3ncnc(N4CCCCC4)c13)O2 (stereo not given)	i	i	i	i	i	.	.
CCOc1ccc(CN2C(=O)c3ccccc3C2=O)cc1C(=O)N1CCC(C(N)=O)CC1	i	i	i	i	i	.	.
Cc1nc2ccccc2c2c1CC(C(C)(Cl)Br)O2 (stereo not given)	i	i	i	i	i	.	.
NC(=O)c1ccc(Oc2ncc(C(F)(F)F)cc2Cl)cc1	i	i	i	i	i	.	.
Cc1noc(C)c1S(=O)(=O)N(CC(=O)NCc1ccc2c(c1)OCO2)c1ccc(C(C)C)cc1	-8.3*	i	i	i	i	0	0
CC(C)(C#CC(O)(c1ccccc1)c1ccccc1)N1CCCC1	-8.9*	i	i	i	i	92*	87*
Cc1nc(SCC(=O)N2CCN(c3ccccc3)CC2)c2oc3ccccc3c2n1	-9.3*	i	i	i	i	80*	0
CSC1=NCCN1C(=O)COc1ccc2ccccc2c1	-9.5*	i	i	i	i	0	0
CCc1ccccc1NC1=NCC(=O)N1C1CCCC1	i	i	i	i	i	.	.
Cc1ccccc1-n1c2nc(=O)n(C)c(=O)c-2cc2ccccc21	i	i	i	i	i	.	.
COc1ccc(N2CCN(C(=O)CCNS(=O)(=O)c3ccccc3)CC2)cc1	i	i	i	i	i	.	.
CCOC(=O)N1CCC(N2CCN(CCC(C)C)C(CCO)C2)CC1 (stereo not given)	-10*	i	i	i	i	78*	30*
COc1cc(NC(=O)c2ccccc2-c2ccccc2)cc(OC)c1OC	i	i	i	i	i	.	.
CCCc1ccc(OCc2ccc(C(=O)O)o2)c(OC)c1	i	i	i	i	i	.	.
COc1ccc(Nc2nc(N3CCCC3)nc(N3CCOCC3)n2)cc1	i	i	i	i	i	.	.
Cc1nc(SCC(=O)Nc2ccc3c(c2)OCO3)c(C#N)c2c1CCCC2	i	i	i	i	i	.	.
O=c1c2c(nc3n1CCCCC3)-c1ccccc1CC21CCCC1	-11*	i	i	i	i	93*	94*
OCC1(Cc2ccccc2C(F)(F)F)CCN(Cc2ccc3c(c2)CCO3)CC1	-10*	i	i	i	i	55*	84*
CN(CCOc1ccc(Cl)cc1)C(=O)c1cc(-c2ccco2)nc2ccccc12	-8.5*	i	i	i	i	91*	66*
CCN(CC)CC#CCC(O)(c1ccccc1)c1ccccc1	-7.7*	i	i	i	i	90*	52*
CC1CCN(CCCOc2ccc(OCc3ccccc3)cc2)CC1	-10*	i	i	i	i	92*	78*
Cn1c(=O)[nH]c2nnc(-c3ccc(Cl)c(Cl)c3)nc2c1=O	-8.9*	i	i	i	i	0	0

High-throughput results (PubChem)
